The source of these data is ChEMBL document CHEMBL3525985, “Regiospecificity and stereospecificity of human UDP-glucuronosyltransferases in the glucuronidation of estriol, 16-epiestriol, 17-epiestriol, and 13-epiestradiol” (Drug Metab Dispos, 2013).

Holding throughout (assay type): ADME
Data set [1] addresses T1, UDP-glucuronosyltransferase 1A3 (Homo sapiens, UniProt P35503).
T1 sequence (P35503 whole entry): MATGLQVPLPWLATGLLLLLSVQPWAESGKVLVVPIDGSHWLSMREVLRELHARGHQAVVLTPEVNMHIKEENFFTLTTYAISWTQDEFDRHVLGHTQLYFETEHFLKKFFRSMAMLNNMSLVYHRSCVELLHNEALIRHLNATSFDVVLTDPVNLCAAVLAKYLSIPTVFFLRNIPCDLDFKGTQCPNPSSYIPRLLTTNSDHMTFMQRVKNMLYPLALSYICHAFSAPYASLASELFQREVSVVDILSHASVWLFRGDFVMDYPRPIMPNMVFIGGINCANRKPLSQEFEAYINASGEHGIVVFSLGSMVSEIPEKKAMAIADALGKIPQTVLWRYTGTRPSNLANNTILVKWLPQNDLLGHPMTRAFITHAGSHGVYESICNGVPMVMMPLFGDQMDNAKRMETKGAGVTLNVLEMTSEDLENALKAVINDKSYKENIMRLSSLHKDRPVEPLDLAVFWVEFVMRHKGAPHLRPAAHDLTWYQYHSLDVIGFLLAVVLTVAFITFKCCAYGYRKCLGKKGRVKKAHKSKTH
The experiment in a line: Drug metabolism assessed as recombinant human C-terminal His-tagged UGT1A3-mediated 17-epiestriol-3-glucuronide formation at 200 uM after 15 to 60 mins by HPLC analysis in presence of UDPGA. Conditions: recombinant enzyme. In a few lines:
(§1)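 Screening at a single substrate concentration of 200 μM, in triplicate. The reaction used 5 or 50 µg of UGT-enriched insect cell membranes in 50 mM phosphate pH 7.4 with 10 mM MgCl₂ and 5 mM UDPGA, 10% final DMSO. Incubation was 15–60 min at 37°C. Perchloric acid stopped the reaction and supernatants were analysed by HPLC. Controls lacked UDPGA. Rates were normalized to relative UGT expression level.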

Data set [2] concerns the target T2, UDP-glucuronosyltransferase 2B7 (Homo sapiens, UniProt P16662).
T2 sequence (P16662 whole entry): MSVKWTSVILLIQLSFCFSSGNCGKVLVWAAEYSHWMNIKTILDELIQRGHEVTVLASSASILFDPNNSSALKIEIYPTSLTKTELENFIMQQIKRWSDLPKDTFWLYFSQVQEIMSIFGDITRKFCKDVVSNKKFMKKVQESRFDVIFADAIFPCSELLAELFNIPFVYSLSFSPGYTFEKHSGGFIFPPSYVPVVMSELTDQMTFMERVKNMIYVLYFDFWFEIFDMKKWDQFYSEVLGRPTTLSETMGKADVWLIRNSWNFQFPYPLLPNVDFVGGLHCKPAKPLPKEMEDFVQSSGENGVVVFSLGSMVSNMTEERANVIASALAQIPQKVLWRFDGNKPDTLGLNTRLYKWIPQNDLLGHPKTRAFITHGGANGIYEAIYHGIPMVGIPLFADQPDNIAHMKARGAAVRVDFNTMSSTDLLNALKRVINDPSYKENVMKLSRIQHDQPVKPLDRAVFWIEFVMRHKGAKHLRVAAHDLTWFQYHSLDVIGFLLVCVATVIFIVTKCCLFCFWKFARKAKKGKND
Briefly: Drug metabolism assessed as recombinant human C-terminal His-tagged UGT2B7-mediated estriol-16-glucuronide formation after 15 to 60 mins by Michaelis-Menten equation analysis in presence of UDPGA. As to conditions: recombinant enzyme. In a few lines:
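Kinetics with His-tagged UGT-enriched insect-cell membranes (5 or 50 µg): aglycone 0.2–300 µM in 10% DMSO, 5 mM UDPGA, 10 mM MgCl₂, 50 mM phosphate pH 7.4, 15–60 min at 37°C. Substrate consumption kept at or below 10%. Glucuronides quantified by HPLC in triplicate, rates normalized to expression, and data fitted to Michaelis-Menten.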

Data set [3] has as its system Liver microsome. Briefly: Drug metabolism in human liver microsomes assessed as estriol-3-glucuronide formation after 15 to 60 mins by Michaelis-Menten equation analysis in presence of UDPGA. A digest of the protocol:
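Pooled human liver microsomes (30 donors), 0.5 or 10 µg, with alamethicin at 5% of total protein. Incubated with 50 mM phosphate pH 7.4, 10 mM MgCl₂, 5 mM UDPGA and 10% DMSO for 15–60 min at 37°C. Each glucuronide regioisomer quantified by HPLC, in triplicate, with substrate consumption at or below 10%.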
Background: Microsomes from liver hold many membrane-bound enzymes, among them those of drug oxidation.

A short description of data set [4]: Drug metabolism in human intestine microsomes assessed as estriol-17-glucuronide formation after 15 to 60 mins by Michaelis-Menten equation analysis in presence of UDPGA. In a few lines: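 Pooled human intestine microsomes (6 donors), 0.5 or 10 µg, with alamethicin at 5% of total protein. Incubated with 50 mM phosphate pH 7.4, 10 mM MgCl₂, 5 mM UDPGA and 10% DMSO for 15–60 min at 37°C. Each glucuronide regioisomer quantified by HPLC, in triplicate, with substrate consumption at or below 10%.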

Data set [5] deals with T3, UDP-glucuronosyltransferase 2B17 (Homo sapiens, UniProt O75795).
T3 sequence (O75795 whole entry): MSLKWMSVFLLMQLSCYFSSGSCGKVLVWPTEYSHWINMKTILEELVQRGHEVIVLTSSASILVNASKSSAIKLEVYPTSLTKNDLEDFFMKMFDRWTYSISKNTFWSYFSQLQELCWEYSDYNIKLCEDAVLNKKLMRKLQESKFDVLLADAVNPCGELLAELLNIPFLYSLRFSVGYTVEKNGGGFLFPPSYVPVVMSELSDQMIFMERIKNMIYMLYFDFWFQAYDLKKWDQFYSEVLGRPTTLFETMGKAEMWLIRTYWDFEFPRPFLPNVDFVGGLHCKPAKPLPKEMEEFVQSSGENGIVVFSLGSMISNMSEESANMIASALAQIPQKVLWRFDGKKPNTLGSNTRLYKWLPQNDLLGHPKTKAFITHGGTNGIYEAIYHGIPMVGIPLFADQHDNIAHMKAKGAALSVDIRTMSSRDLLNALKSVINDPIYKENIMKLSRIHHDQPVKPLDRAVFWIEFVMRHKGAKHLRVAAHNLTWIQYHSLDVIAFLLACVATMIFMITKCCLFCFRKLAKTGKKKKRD
Briefly: Drug metabolism assessed as recombinant human C-terminal His-tagged UGT2B17-mediated estriol-17-glucuronide formation after 15 to 60 mins by Michaelis-Menten equation analysis in presence of UDPGA. As to conditions: recombinant enzyme.

Data set [6] has as its target T1, UDP-glucuronosyltransferase 1A3. Briefly: Drug metabolism assessed as recombinant human C-terminal His-tagged UGT1A3-mediated 13-epiestradiol-3-glucuronide formation at 200 uM after 15 to 60 mins by HPLC analysis in presence of UDPGA. Conditions: recombinant enzyme. A digest of the protocol: as §1

What is called Km is the concentration of substrate that gives half-maximal velocity. Broadly, the Vmax is the top rate of the reaction or transport when substrate is in excess.

Consider `C[C@]12CC[C@@H]3c4ccc(O)cc4CC[C@H]3[C@@H]1C[C@@H](O)[C@H]2O`, for which, in data set [1], the Drug metabolism entry is “metabolite_detected”.
Turning to `C[C@]12CC[C@@H]3c4ccc(O)cc4CC[C@H]3[C@@H]1C[C@@H](O)[C@@H]2O` [ESTRIOL], the Drug metabolism in data set [2] is recorded as 1200 pmol/min/mg; in data set [5], 4 pmol/min/mg. In addition, the Km turned out to be 313 µM in data set [3] and 1120 µM in data set [4]. Moreover, the Vmax in data set [3] is on record as 95 pmol/min/mg; in data set [4] it was 2095 pmol/min/mg.
Turning to `C[C@@]12CC[C@@H]3c4ccc(O)cc4CC[C@H]3[C@@H]1CC[C@@H]2O`, in data set [6], the Drug metabolism entry is “metabolite_detected”.
